Assay [1] can be described thus: Inhibition of constitutively activated GST-tagged human MEK1 S218D/[…] (MEK1DD) mutant assessed blocking of increase in bovine MBP kinase activity of recombinant His6-tagged ERK2 using [gamma32P]ATP by liquid scintillation counting method. Summed up:
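GST-MEK1DD (50 ng) preincubated 30 min at 30 °C with inhibitor or vehicle and 50 μM ATP plus 5 μCi [γ-32P]ATP, in 20 mM Hepes, 10 mM MgCl2, 1 mM DTT, pH 7.4. His6-ERK2 (300 ng, E. coli-expressed) added for 30 min, then MBP (0.2 mg/mL) for 10 min. Controls run without ERK2. Stopped with Laemmli buffer. IC50 from duplicate determinations.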

For assay [2], the target named is Dual specificity mitogen-activated protein kinase kinase MEK1/2 (Rattus norvegicus, UniProt Q01986+P36506). In words: Inhibition of MEK1/2 in rat IEC6 cells assessed as reduction in ERK1/2 loop phosphorylation dosed 30 mins before to stimulation with 10% serum for 5 mins by immunoblotting method. The gist of the method: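 IEC-6 cells grown in DMEM/10% FBS, then made quiescent at 95% confluence in serum-free DMEM-Ham's F-12 (1:1) with 15 mM Hepes pH 7.4 and 0.1% BSA for 24 h. Compounds added in DMSO. Lysates immunoblotted for phospho-ERK1/2 (Thr202/Tyr204), with total ERK1/2 and HSC70 as loading controls. Bands quantified by densitometry. IC50 from triplicate determinations.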
In general terms: Immunoblotting shows a protein as a band on a membrane.

Assay [3] deals with HT-29. Kind of assay: Antiproliferative activity against human HT-29 cells after 5 days by WST1 assay. The format is functional, cell-based. As to conditions: HT-29, 120 h. The gist of the method:
(§1)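 Cells seeded at 2×10^3 (HCT 116, HT-29) or 1.2×10^3 (A-375, A549) per well in DMEM with 10% FBS, 2 mM glutamine and antibiotics. Compounds added in DMSO, with medium changed daily for 5 days. WST-1 then added for 1 h. Absorbance read at 450 nm, reference 620 nm. Triplicate wells.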
In general terms: Tetrazolium assays rely on reduction of a dye to a coloured formazan, in cell work by metabolically active cells.

Assay [4] relates to A-375. In words: Antiproliferative activity against human A375 cells after 5 days by WST1 assay. The format is functional, cell-based. The settings on record: A-375, 120 h. Summed up:
as §1

Assay [5] relates to A549. In words: Antiproliferative activity against human A549 cells after 5 days by WST1 assay. The format is functional, cell-based. The settings on record: A549, 120 h. Summed up:
as §1

Assay [6] is described as follows: Antiproliferative activity against human HCT116 cells after 5 days by WST1 assay. The format is functional, cell-based. The settings on record: HCT-116, 120 h. Summed up: as §1
Assay [7] has as its target Dual specificity mitogen-activated protein kinase kinase 1 (Homo sapiens) (UniProt Q02750). In words: Inhibition of MEK1 (unknown origin) at 1 uM.
Assay [8] is filed under the species Homo sapiens. Kind of assay: Potency index, ratio of IC50 for PD98059 to IC50 for test compound against constitutively activated GST-tagged human MEK1 S218D/[…] (MEK1DD) mutant.

Activity calls are given as the source filed them. No cut-off for these calls is given here.

Sequence of Dual specificity mitogen-activated protein kinase kinase 1 (Homo sapiens) (Q02750 whole entry): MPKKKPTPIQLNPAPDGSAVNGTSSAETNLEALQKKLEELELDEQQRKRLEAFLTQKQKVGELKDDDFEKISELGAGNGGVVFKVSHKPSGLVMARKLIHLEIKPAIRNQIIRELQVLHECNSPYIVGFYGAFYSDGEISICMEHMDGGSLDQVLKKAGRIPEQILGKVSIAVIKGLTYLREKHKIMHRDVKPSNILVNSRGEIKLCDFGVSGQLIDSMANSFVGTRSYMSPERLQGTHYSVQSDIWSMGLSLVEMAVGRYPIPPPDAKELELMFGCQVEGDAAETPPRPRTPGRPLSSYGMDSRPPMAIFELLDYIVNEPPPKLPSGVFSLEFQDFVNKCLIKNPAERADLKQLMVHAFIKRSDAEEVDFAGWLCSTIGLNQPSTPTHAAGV

Regarding `COc1cccc(-c2cc(=O)c3ccccc3o2)c1N`, the IC50 in assay [1] is 2 µM; in assay [2], 4.2 µM; in assay [3], 4 µM.
Take `COc1cccc(-c2cc(=O)c3cccc(NCC[C@H](O)CO)c3o2)c1N`: the IC50 in assay [2] is 0.073 µM.
For the compound `COc1cccc(-c2cc(=O)c3cc(Cl)cc(NCc4ccccc4)c3o2)c1N`, the half-inhibitory concentration (IC50) was 1.4 µM in assay [1] and over 100 µM in assay [2].
Turning to `COc1cccc(-c2cc(=O)c3cc(Cl)cc(NCC[C@H](O)CO)c3o2)c1N`, the IC50 was determined as 0.22 µM in assay [1]; 3.1 µM in assay [2]; 3.7 µM in assay [3]; 10.5 µM in assay [4]; 17.4 µM in assay [5]; 13 µM in assay [6].
Consider `CCOc1cccc(-c2cc(=O)c3ccccc3o2)c1N`, for which the half-inhibitory concentration (IC50) in assay [1] was determined as 1.9 µM; in assay [2], 1 µM.
Consider `COc1cccc(-c2cc(=O)c3cc(Cl)cc(NCCCO)c3o2)c1N`, for which the IC50 in assay [1] is 0.03 µM; in assay [2] it was 1.6 µM; in assay [3], 1.6 µM; in assay [4] it was 5.9 µM; in assay [5], 12 µM; in assay [6], 10.3 µM. In addition, the inhibition entry in assay [7] is “Active”. Besides, the Ratio IC50 in assay [8] was under 100.
For `COc1cccc(-c2cc(=O)c3cc(Cl)cc(NC(C)C)c3o2)c1N`, the IC50 was 2.7 µM in assay [1] and over 100 µM in assay [2].
As for `COc1cccc(-c2cc(=O)c3cc(Cl)cc(NC4CCOCC4)c3o2)c1N`, the IC50 in assay [1] is 1.1 µM; in assay [2], over 100 µM.
As for `COCCCNc1cc(Cl)cc2c(=O)cc(-c3cccc(OC)c3N)oc12`, the half-inhibitory concentration (IC50) in assay [1] was 9.1 µM; in assay [2], over 100 µM.
As for `COc1cccc(-c2cc(=O)c3cc(Cl)cc(NCCCN(C)C)c3o2)c1N`, the IC50 in assay [1] is 6.8 µM; in assay [2], over 100 µM.
Consider `CCCCNc1cc(Cl)cc2c(=O)cc(-c3cccc(OC)c3N)oc12`, for which the IC50 in assay [1] was 1.9 µM; in assay [2], over 100 µM.
Take `COc1cccc(-c2cc(=O)c3cc(Cl)cc(CCCN)c3o2)c1N`: the IC50 in assay [1] is 4.4 µM.
Turning to `COc1cccc(-c2cc(=O)c3cccc(NCCCO)c3o2)c1N`, in assay [2], the concentration for half-maximal inhibition (IC50) was determined as 0.097 µM.
As for `COc1cccc(-c2cc(=O)c3cc(Cl)ccc3o2)c1N`, the IC50 is 6.4 µM in assay [1] and over 100 µM in assay [2].
In the case of `COc1cccc(-c2cc(=O)c3cc(Cl)cc(NCCCN)c3o2)c1N`, the figures for the IC50 in assay [1] and in assay [2] were 10.3 µM and over 100 µM, respectively.

One may read the IC50 as the concentration at which inhibition is half-maximal.

For the origin of these results see ChEMBL document CHEMBL3352752, “Towards the development of chromone-based MEK1/2 modulators” (Eur J Med Chem, 2014).
